Assay results taken from ChEMBL document CHEMBL1154183, “Structure-based optimization of potent and selective inhibitors of the tyrosine kinase erythropoietin producing human hepatocellular carcinoma receptor B4 (EphB4)” (J Med Chem, 2009).

molecular target: T1, Ephrin type-B receptor 4 (Homo sapiens, UniProt P54760); test: Inhibition of EphB4 assessed as blockade of synthetic substrate phosphorylation by FRET assay
T1 sequence (P54760 whole entry): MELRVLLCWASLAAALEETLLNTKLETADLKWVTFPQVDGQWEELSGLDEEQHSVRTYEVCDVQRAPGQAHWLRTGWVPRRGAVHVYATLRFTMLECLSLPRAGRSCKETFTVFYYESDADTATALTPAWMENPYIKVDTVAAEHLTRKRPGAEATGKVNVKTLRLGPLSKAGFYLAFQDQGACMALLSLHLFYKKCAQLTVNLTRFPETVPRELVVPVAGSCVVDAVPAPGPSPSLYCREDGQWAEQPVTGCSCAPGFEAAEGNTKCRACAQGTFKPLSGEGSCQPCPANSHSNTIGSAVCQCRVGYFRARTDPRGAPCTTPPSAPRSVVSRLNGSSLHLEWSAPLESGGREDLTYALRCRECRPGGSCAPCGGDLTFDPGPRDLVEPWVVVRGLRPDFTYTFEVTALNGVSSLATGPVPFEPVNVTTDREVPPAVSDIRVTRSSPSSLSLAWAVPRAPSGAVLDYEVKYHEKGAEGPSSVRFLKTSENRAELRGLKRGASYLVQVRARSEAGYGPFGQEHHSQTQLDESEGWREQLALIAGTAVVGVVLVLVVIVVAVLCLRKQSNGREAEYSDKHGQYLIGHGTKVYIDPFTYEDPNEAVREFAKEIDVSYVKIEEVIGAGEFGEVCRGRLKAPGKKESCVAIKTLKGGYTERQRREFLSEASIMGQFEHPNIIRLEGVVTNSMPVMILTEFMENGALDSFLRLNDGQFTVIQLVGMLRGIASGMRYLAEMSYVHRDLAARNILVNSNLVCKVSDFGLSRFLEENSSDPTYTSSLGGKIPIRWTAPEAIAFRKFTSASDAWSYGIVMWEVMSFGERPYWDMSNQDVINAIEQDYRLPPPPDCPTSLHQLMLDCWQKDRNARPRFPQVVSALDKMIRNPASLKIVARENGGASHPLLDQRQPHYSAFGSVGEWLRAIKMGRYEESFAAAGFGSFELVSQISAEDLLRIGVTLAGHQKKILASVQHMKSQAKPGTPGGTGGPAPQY

Question: `COc1ccccc1-n1c(-c2cccc(C)c2)cn2c3c(=O)[nH]c(=O)n(C)c3nc12` was tested. Which IC50 did it give?
Answer: > 10 µM

Question: With `COc1ccccc1-n1c(-c2cccc(O)c2)cn2c3c(=O)[nH]c(=O)n(C)c3nc12` as the compound, how does the IC50 read?
Answer: 0.368 µM

Question: With `COc1ccccc1-n1c(-c2ccc(C#N)cc2)cn2c3c(=O)[nH]c(=O)n(C)c3nc12` as the compound, how does the IC50 read?
Answer: > 20 µM

Question: With `COc1ccccc1-n1c(-c2ccc(O)cc2C)cn2c3c(=O)[nH]c(=O)n(C)c3nc12` as the compound, how does the IC50 read?
Answer: 0.236 µM

Question: With `COc1ccccc1-n1c(-c2ccc(F)cc2)cn2c3c(=O)[nH]c(=O)n(Cc4ccccc4)c3nc12` as the compound, how does the IC50 read?
Answer: > 10 µM

Question: `CCCCn1c(-c2cccc(O)c2)cn2c3c(=O)[nH]c(=O)n(C)c3nc12` was tested. Which IC50 did it give?
Answer: 0.691 µM

Question: With `COc1ccccc1-n1c(-c2ccc3c(c2)OCO3)cn2c3c(=O)[nH]c(=O)n(C)c3nc12` as the compound, how does the IC50 read?
Answer: > 20 µM

Question: With `COc1ccccc1-n1c(-c2ccc(F)cc2)cn2c3c(=O)[nH]c(=O)[nH]c3nc12` as the compound, how does the IC50 read?
Answer: 5.4 µM

Question: With `CCCCn1c(-c2ccc(O)cc2)cn2c3c(=O)[nH]c(=O)n(C)c3nc12` as the compound, how does the IC50 read?
Answer: 0.558 µM

Question: For `COc1ccccc1-n1c(-c2ccccc2)cn2c3c(=O)[nH]c(=O)n(Cc4ccccc4)c3nc12`, which IC50 is on record?
Answer: > 10 µM

Question: With `COc1ccccc1-n1c(-c2cccc(O)c2C)cn2c3c(=O)[nH]c(=O)n(C)c3nc12` as the compound, how does the IC50 read?
Answer: 1.2 µM

Question: Which IC50 does the source give for `COc1ccccc1-n1c(-c2ccc([N+](=O)[O-])cc2)cn2c3c(=O)[nH]c(=O)n(C)c3nc12` here?
Answer: > 20 µM

Question: `CCCCn1c(-c2ccccc2O)cn2c3c(=O)[nH]c(=O)n(C)c3nc12` was tested. Which IC50 did it give?
Answer: 1.6 µM

Question: Which IC50 does the source give for `COc1ccccc1-n1c(-c2ccc(C(=O)O)cc2)cn2c3c(=O)[nH]c(=O)n(C)c3nc12` here?
Answer: > 20 µM

Question: With `CCCCn1c(-c2ccccc2OC)cn2c3c(=O)[nH]c(=O)n(C)c3nc12` as the compound, how does the IC50 read?
Answer: > 10 µM

Question: For `CCCCn1c(-c2ccc(OC)cc2)cn2c3c(=O)[nH]c(=O)n(C)c3nc12`, which IC50 is on record?
Answer: > 10 µM

molecular target: T2, Ephrin type-B receptor 4 (Homo sapiens) (UniProt P54760); test: Inhibition of EphB4 assessed as blockade of synthetic substrate phosphorylation at 10 uM by FRET assay; set-up: scale not given: the % may be the effect or the level left
T2 sequence (whole entry): T1 sequence (P54760 whole entry)
Method in brief: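 Z'-LYTE FRET kinase assay with Tyr 1 peptide substrate. Final EphB4 25 ng/μL, ATP 125 μM (near Km), 30 °C for 2 h. Excitation 400 nm, emission at 445 and 520 nm, read as fluorescence progress curves. Inhibition of substrate phosphorylation was measured.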

Question: `CCCCn1c(-c2cccc(OC)c2)cn2c3c(=O)[nH]c(=O)n(C)c3nc12` was tested. Which Activity did it give?
Answer: 36%

Question: `Cn1c(=O)[nH]c(=O)c2c1nc1n(CCCCO)c(-c3ccc4c(c3)OCO4)cn21` was tested. Which Activity did it give?
Answer: 42%

Question: For `CCCCn1c(-c2cccc(C)c2)cn2c3c(=O)[nH]c(=O)n(C)c3nc12`, which Activity is on record?
Answer: 37%

Question: `COc1ccccc1-n1c(-c2ccccc2O)cn2c3c(=O)[nH]c(=O)n(C)c3nc12` was tested. Which Activity did it give?
Answer: 64%

Question: For `COc1ccccc1-n1c(-c2cccc3c2OCO3)cn2c3c(=O)[nH]c(=O)n(C)c3nc12`, which Activity is on record?
Answer: 30%

Question: Which Activity does the source give for `COc1ccccc1-n1c(-c2ccc(O)cc2)cn2c3c(=O)[nH]c(=O)n(C)c3nc12` here?
Answer: 59%

Question: For `CCCCn1c(-c2ccc(C)cc2)cn2c3c(=O)[nH]c(=O)n(C)c3nc12`, which Activity is on record?
Answer: 38%

molecular target: T1, Ephrin type-B receptor 4; test: Inhibition of EphB4 by [gamma33-P]ATP based assay

Question: For `COc1ccccc1-n1c(-c2cccc(O)c2)cn2c3c(=O)[nH]c(=O)n(C)c3nc12`, which IC50 is on record?
Answer: 0.213 µM

Question: With `Cn1c(=O)[nH]c(=O)c2c1nc1n(CCCCO)c(-c3ccccc3)cn21` as the compound, how does the IC50 read?
Answer: 5.68 µM
